# Measurements from ChEMBL document CHEMBL4334464, “From Phenylthiazoles to Phenylpyrazoles: Broadening the Antibacterial Spectrum toward Carbapenem-Resistant Bacteria” (J Med Chem, 2019).
# Calls of active or inactive are those of the source. The rule behind the calls is not given here.
# Key:
# Escherichia coli [1] = test: Antimicrobial activity against Escherichia coli JW55031 harboring deltatolC mutant after 18 to 20 hrs in aerobic condition by CLSI protocol based broth microdilution assay; assay type: functional
# Staphylococcus aureus [2] = test: Antibacterial activity against Methicillin-sensitive Staphylococcus aureus NRS107 clinical isolates after 18 to 20 hrs in aerobic condition by CLSI protocol based broth microdilution assay; assay type: functional
# Staphylococcus aureus [3] = test: Antibacterial activity against linezolid-resistant/Methicillin-resistant Staphylococcus aureus NRS119 clinical isolates after 18 to 20 hrs in aerobic condition by CLSI protocol based broth microdilution assay; assay type: functional
# Staphylococcus aureus [4] = test: Antibacterial activity against Methicillin-resistant Staphylococcus aureus NRS123-USA400 clinical isolates after 18 to 20 hrs in aerobic condition by CLSI protocol based broth microdilution assay; assay type: functional
# Staphylococcus aureus [5] = test: Antibacterial activity against Methicillin-resistant Staphylococcus aureus NRS385-USA500 clinical isolates after 18 to 20 hrs in aerobic condition by CLSI protocol based broth microdilution assay; assay type: functional
# Staphylococcus aureus [6] = test: Antibacterial activity against vancomycin-resistant Staphylococcus aureus isolate 10 after 18 to 20 hrs in aerobic condition by CLSI-based broth microdilution assay; assay type: functional
# Staphylococcus aureus [7] = test: Antibacterial activity against vancomycin-resistant Staphylococcus aureus isolate 12 after 18 to 20 hrs in aerobic condition by CLSI-based broth microdilution assay; assay type: functional
# Staphylococcus aureus [8] = test: Bactericidal activity against methicillin-resistant Staphylococcus aureus NRS123-USA400 clinical isolates at 5 times MIC incubated over 24 hrs followed by replating on tryptic soy agar plate and further incubated for 18 to 20 hrs by time kill assay; assay type: functional, organism-based
# Enterococcus faecium = test: Antibacterial activity against vancomycin-resistant Enterococcus faecium ATCC 700221 clinical isolates after 18 to 20 hrs in aerobic condition by CLSI-based broth microdilution assay; assay type: functional
# Clostridioides difficile = test: Antibacterial activity against Clostridium difficile ATCC BAA 1870 incubated for 48 hrs in anaerobic condition by CLSI-based broth microdilution assay; assay type: functional; details: ATCC BAA 1870, 48 h
# Acinetobacter baumannii [9] = test: Antibacterial activity against Acinetobacter baumannii NR 17786 clinical isolates after 18 to 20 hrs in aerobic condition by CLSI-based broth microdilution assay; assay type: functional
# Escherichia coli [10] = test: Antibacterial activity against Escherichia coli BW25113 clinical isolates after 18 to 20 hrs in aerobic condition by CLSI-based broth microdilution assay; assay type: functional
# Escherichia coli [11] = test: Antibacterial activity against Escherichia coli ATCC 25922 clinical isolates after 18 to 20 hrs in aerobic condition by CLSI-based broth microdilution assay; assay type: functional
# Klebsiella pneumoniae [12] = test: Antibacterial activity against Klebsiella pneumoniae BAA-1706 clinical isolates after 18 to 20 hrs in aerobic condition by CLSI-based broth microdilution assay; assay type: functional
# Klebsiella pneumoniae [13] = test: Antibacterial activity against Klebsiella pneumoniae BAA-1144 clinical isolates after 18 to 20 hrs in aerobic condition by CLSI-based broth microdilution assay; assay type: functional
# Salmonella enterica = test: Antibacterial activity against Salmonella enterica NR-170 clinical isolates after 18 to 20 hrs in aerobic condition by CLSI-based broth microdilution assay; assay type: functional
# Salmonella enteritidis [14] = test: Antibacterial activity against Salmonella enteritidis ATCC 13076 clinical isolates after 18 to 20 hrs in aerobic condition by CLSI-based broth microdilution assay; assay type: functional, Salmonella enterica subsp. enterica serovar Enteritidis; details: Salmonella enterica
# Salmonella enteritidis [15] = test: Antibacterial activity against Salmonella enteritidis ATCC 14028 clinical isolates after 18 to 20 hrs in aerobic condition by CLSI-based broth microdilution assay; assay type: functional, Salmonella enterica subsp. enterica serovar Enteritidis; details: Salmonella enterica
# Pseudomonas aeruginosa [16] = test: Antibacterial activity against Pseudomonas aeruginosa ATCC 15442 clinical isolates after 18 to 20 hrs in aerobic condition by CLSI-based broth microdilution assay; assay type: functional
# Klebsiella pneumoniae [17] = test: Antibacterial activity against carbapenem-resistant Klebsiella pneumoniae ATCC BAA-1705 clinical isolates after 18 to 20 hrs in aerobic condition by CLSI-based broth microdilution assay; assay type: functional
# Klebsiella pneumoniae [18] = test: Antibacterial activity against carbapenem-resistant Klebsiella pneumoniae ATCC BAA-2146 clinical isolates after 18 to 20 hrs in aerobic condition by CLSI-based broth microdilution assay; assay type: functional
# Acinetobacter baumannii [19] = test: Antibacterial activity against carbapenem-resistant Acinetobacter baumannii ATCC BAA 1605 clinical isolates after 18 to 20 hrs in aerobic condition by CLSI-based broth microdilution assay; assay type: functional
# Staphylococcus aureus [20] = test: Antibiofilm activity against methicillin-resistant Staphylococcus aureus NRS384-USA300 clinical isolates assessed as inhibition of biofilm formation at 0.5 times MIC incubated for 24 hrs by crystal violet staining based spectrophotometric method relative to control; assay type: functional
# Staphylococcus aureus [21] = test: Antibacterial activity against methicillin-resistant Staphylococcus aureus NRS123-USA400 infected in mouse J774 cells assessed as reduction in intracellular bacterial cells at 2 times MIC incubated for 24 hrs followed by re-plating on TSA plate and measured after 18 to 22 hrs relative to control; assay type: functional; parameters: scale not given: the % may be the effect or the level left
# Procedure, shortened: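 J774 murine macrophages were infected with MRSA USA400 and then treated at 2×MIC for 24 h, in triplicate. The read-out was percent reduction in intracellular colony-forming units versus untreated infected cells.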
# [22] = Stability in human liver microsomes assessed as compound remaining incubated for 15 mins in presence of NADPH by LC/MS/MS analysis; assay type: ADME, Microsome; details: read-out: Stability
# Procedure, shortened: (§1)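 Two independent runs (1st and 2nd) were done at each time point, and the mean percent remaining is reported. Incubations were run both with and without NADPH. Half-life and intrinsic clearance (Clint) were derived from the time-course data.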
# [23] = Stability in human liver microsomes assessed as compound remaining measured immediately in absence of NADPH by LC/MS/MS analysis; assay type: ADME, Microsome; details: read-out: Stability; procedure, shortened: as §1
# [24] = Intrinsic clearance in human liver microsomes in absence of NADPH by LC/MS/MS analysis; assay type: ADME, Microsome; details: read-out: CLH
# [25] = tested on: Staphylococcus epidermidis; test: Ratio of MBC to MIC for Staphylococcus epidermidis NRS101 clinical isolates; assay type: functional
# Enterococcus faecalis = test: Ratio of MBC to MIC for vancomycin-resistant Enterococcus faecalis ATCC 51299 clinical isolates; assay type: functional
# Streptococcus pneumoniae = test: Ratio of MBC to MIC for […] Streptococcus pneumoniae ATCC 700677 clinical isolates; assay type: functional
# Acinetobacter baumannii [26] = test: Ratio of MBC to MIC for Acinetobacter baumannii ATCC BAA 1141 clinical isolates; assay type: functional
# Acinetobacter baumannii [27] = test: Ratio of MBC to MIC for Acinetobacter baumannii ATCC BAA 1747 clinical isolates; assay type: functional
# Escherichia coli [28] = test: Ratio of MBC to MIC for Escherichia coli BW25113 clinical isolates; assay type: functional
# Escherichia coli [29] = test: Ratio of MBC to MIC for Escherichia coli ATCC 35150 clinical isolates; assay type: functional
# Salmonella enteritidis [30] = test: Ratio of MBC to MIC for Salmonella enteritidis ATCC 14028 clinical isolates; assay type: functional, Salmonella enterica subsp. enterica serovar Enteritidis
# Pseudomonas aeruginosa [31] = test: Ratio of MBC to MIC for Pseudomonas aeruginosa ATCC 25619 clinical isolates; assay type: functional
# Acinetobacter baumannii [32] = test: microbe, parasite or virus in culture; details: ATCC BAA 1747
# Escherichia coli [33] = test: microbe, parasite or virus in culture; details: ATCC 1411
# Pseudomonas aeruginosa [34] = test: microbe, parasite or virus in culture; details: ATCC 9027
smiles,measurement,setting,value
C/C(=N\NC(=N)N)c1cnn(-c2ccc(C#CC3CCCC3)cc2)c1C,MIC,Escherichia coli [1],2 µg/mL
same,MIC,Staphylococcus aureus [2],1 µg/mL
same,MIC,Staphylococcus aureus [3],1 µg/mL
same,MIC,Staphylococcus aureus [4],2 µg/mL
same,MIC,Staphylococcus aureus [5],0.5 µg/mL
same,MIC,Staphylococcus aureus [6],0.5 µg/mL
same,MIC,Staphylococcus aureus [7],1 µg/mL
same,Activity,Staphylococcus aureus [8],Active
same,MIC,Enterococcus faecium,1 µg/mL
same,MIC,Clostridioides difficile,1 µg/mL
same,MIC,Acinetobacter baumannii [9],8 µg/mL
same,MIC,Escherichia coli [10],8 µg/mL
same,MIC,Escherichia coli [11],4 µg/mL
same,MIC,Klebsiella pneumoniae [12],4 µg/mL
same,MIC,Klebsiella pneumoniae [13],8 µg/mL
same,MIC,Salmonella enterica,8 µg/mL
same,MIC,Salmonella enteritidis [14],4 µg/mL
same,MIC,Salmonella enteritidis [15],8 µg/mL
same,MIC,Pseudomonas aeruginosa [16],32 µg/mL
same,MIC,Klebsiella pneumoniae [17],8 µg/mL
same,MIC,Klebsiella pneumoniae [18],16 µg/mL
same,MIC,Acinetobacter baumannii [19],8 µg/mL
same,inhibition (INH),Staphylococcus aureus [20],31%
same,Activity,Staphylococcus aureus [21],90%
same,remaining at 0.25 h,[22],93%
same,remaining at 0 min,[23],100%
same,microsomal CLint,[24],< 116 µL/min/mg
same,Ratio,[25],<3
same,Ratio,Enterococcus faecalis,<3
same,Ratio,Streptococcus pneumoniae,<3
same,Ratio,Acinetobacter baumannii [26],>=1
same,Ratio,Acinetobacter baumannii [27],>=1
same,Ratio,Escherichia coli [28],>=1
same,Ratio,Escherichia coli [29],>=1
same,Ratio,Salmonella enteritidis [30],>=1
same,Ratio,Pseudomonas aeruginosa [31],>=1
same,MIC,Acinetobacter baumannii [32],4 µg/mL
same,MIC,Escherichia coli [33],8 µg/mL
same,MIC,Pseudomonas aeruginosa [34],16 µg/mL
